We go through 94 compounds from ChEMBL document CHEMBL4513216, “Probing the Open Global Health Chemical Diversity Library for Multistage-Active Starting Points for Next-Generation Antimalarials” (ACS Infect Dis, 2020).

This data set can be described thus: Toxicity liver stage against HepG2, at 10uM. The format is cell-based. Also noted: test concentration 10 uM, cell line HepG2-A16-CD81EGFP. Conditions: human, HepG2-A16-CD81EGFP cells; read-out: INHIBITION
The method in brief:
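Uninfected HepG2-A16-CD81EGFP cells, 3 × 10^3 per well, 1536-well, plated on prespotted compound at 10 μM final, parasite-free screening media added to match infected plates; puromycin 10 μM positive, DMSO 0.5% negative; run in parallel with 48 h PbLuc assay at 37 °C, 5% CO2; viability by CellTiter-Glo luminescence, normalized to controls.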
As for `COc1cc(C)c(C(C)NC(=O)c2cccnc2N(C)C)cc1OC` (centres undefined), the cytotoxicity at 10 µM is 1.25%.

As to `Cc1ccccc1CN1CCC[C@H]1c1nc(-c2cncnc2N)no1`, the cytotoxicity at 10 µM was -0.921%.

For the compound `COc1coc(C(=O)Nc2nc(-c3ccncc3)cs2)cc1=O`, the cytotoxicity at 10 µM was -7.97%.

Take `CCc1ccc(S(=O)(=O)N2CC3(COC(C)(C)OC3)C2)s1`: the cytotoxicity at 10 µM was 5.76%.

Consider `Cn1cc(CN2CCCC3(CCN(Cc4ccncc4)C3=O)C2)cn1` (centres undefined), for which the cytotoxicity at 10 µM was found to be 8.68%.

Turning to `CCOCCCNC(=O)CN(c1ccc(F)c(F)c1)S(C)(=O)=O`, the cytotoxicity at 10 µM is 9.96%.

`O=c1nc(SCc2cccnc2)c2c(n1CCO)CCC2`: the cytotoxicity at 10 µM was -18%.

For the compound `CCN(CC)S(=O)(=O)N1CCCC(c2ncc3c(n2)CCN(C)C3)C1` (centres undefined), the cytotoxicity at 10 µM came to 3.77%.

Turning to `COc1cccc([C@@]2(O)CC[C@@H]3CN(C(=O)c4ccn(C)n4)C[C@@H]32)c1`, the cytotoxicity at 10 µM turned out to be 2%.

Take `c1cc(CN2CCCCC2c2ccc(Nc3cnccn3)nc2)ccn1` (centres undefined): the cytotoxicity at 10 µM worked out at 7.38%.

Consider `CC(=O)NCCNC(=O)Nc1cc(C(C)(C)C)sc1C#N`, for which the cytotoxicity at 10 µM turned out to be 0.665%.

On to `COC(=O)c1ccoc1CN(C1CC1)C1CCS(=O)(=O)C1` (centres undefined), for which the cytotoxicity at 10 µM is 2.22%.

Take `CS(=O)(=O)c1ccc(CNC(=O)NCc2cc[nH]n2)cc1`: the cytotoxicity at 10 µM was 1.22%.

For the compound `Cc1cc(CN(CC(N)=O)CC(C)C)on1`, the cytotoxicity at 10 µM turned out to be 6.36%.

`Cc1ccccc1CN(C)C(C(N)=O)c1ccccc1` (centres undefined): the cytotoxicity at 10 µM was 13.1%.

`CC1CCC(O)(Cn2ncnc2-c2cccc(C#N)c2)CC1` (centres undefined): the cytotoxicity at 10 µM stood at 0.775%.

On to `O=C(CCC1CCCCO1)NCc1cnn(-c2ccc(F)cc2F)c1` (centres undefined), for which the cytotoxicity at 10 µM was -11.4%.

On to `O=C(NCCN1CCOCC1)c1ccc(OCc2ccccc2)nc1`, for which the cytotoxicity at 10 µM was -5.97%.

On to `O=C(OC1CCC1)c1ncccc1C(F)(F)F`, for which the cytotoxicity at 10 µM was found to be 10.6%.

For `CN(Cc1ccc2c(c1)OCO2)C(=O)c1ccc(=O)n(C)c1`, the cytotoxicity at 10 µM is -9.17%.

Take `CCCC(NC(=O)c1ccccc1Br)c1nnn[nH]1` (centres undefined): the cytotoxicity at 10 µM was -1.8%.

As to `CCn1ncc2c1CCCC2NCc1csc(C(C)C)n1` (centres undefined), the cytotoxicity at 10 µM was -1.69%.

As for `Cc1ccc(O)c(CNCC(C)c2nc3ccccc3o2)n1` (centres undefined), the cytotoxicity at 10 µM is -1.74%.

For the compound `CC(C)Nc1ncccc1C(=O)NCc1ccnn1C`, the cytotoxicity at 10 µM is -5.87%.

For the compound `CCCN(C(=O)c1ocnc1C)C1CCCN(Cc2ccccc2)C1` (centres undefined), the cytotoxicity at 10 µM is -7.79%.

With `CN1CCN(CCCN(C)S(=O)(=O)C2CCCCC2)CC1`, the cytotoxicity at 10 µM was -9.46%.

`Cc1cc(=O)[nH]cc1C(=O)N1CCN(C)c2ccccc2C1`: the cytotoxicity at 10 µM is -10.1%.

Regarding `Cc1nc(CN(C)C2CCN(Cc3nc4c(F)cccc4[nH]3)C2)no1` (centres undefined), the cytotoxicity at 10 µM was -4.09%.

In the case of `Cc1cnn(CC(C)NCc2c(C)nn(Cc3ccccc3)c2C)c1` (centres undefined), the cytotoxicity at 10 µM was -4.66%.

Regarding `Cn1cc(CCNC(=O)N2CCCc3c(F)cccc32)cn1`, the cytotoxicity at 10 µM was 14.3%.

On to `COC(=O)CN(Cc1ccccc1C)C(=O)COCC1CC1`, for which the cytotoxicity at 10 µM was 6.87%.

Regarding `Cc1cnn(CC2CCCN2Cc2cc(=O)n3cccc(C)c3n2)c1` (centres undefined), the cytotoxicity at 10 µM was 0.442%.

On to `CCCC(C)(C)NC(=O)c1ccc(CC2CC(=O)NC2=O)cc1` (centres undefined), for which the cytotoxicity at 10 µM was -19.7%.

On to `CN(C)CC(=O)N1CCc2sc(C(=O)N3CCOCC3)cc21`, for which the cytotoxicity at 10 µM was -99.4%.

With `CC(=O)N1CCC2(CC1)c1ncc(-c3ccccc3)n1CCN2C`, the cytotoxicity at 10 µM was -104%.

Consider `O=C(c1ccco1)N1CCC2(CCCN(c3ncc(F)cn3)C2)C1` (centres undefined), for which the cytotoxicity at 10 µM is -88.4%.

`CN1CCN(Cc2cnc3n2CCN(C(=O)c2ccncc2)C3)CC1`: the cytotoxicity at 10 µM was -73.8%.

As to `Cc1ccsc1C(Cn1ccnc1-c1ccccc1C(=O)O)N(C)C` (centres undefined), the cytotoxicity at 10 µM was -2.86%.

Turning to `CCc1ccccc1OCCN1CCC(NS(C)(=O)=O)CC1`, the cytotoxicity at 10 µM is -20.4%.

Consider `O=C(c1c[nH]cn1)N1CCC(n2cc(-c3ccsc3)nn2)CC1`, for which the cytotoxicity at 10 µM is -14.3%.

In the case of `COCc1noc(-c2ccc(N3CCCC3c3nccs3)nc2)n1` (centres undefined), the cytotoxicity at 10 µM is 7.12%.

With `NCCO[C@H]1C[C@@H](O)C12CCN(C1Cc3ccccc3C1)CC2`, the cytotoxicity at 10 µM came to 20.7%.

Take `COCCCN1C(=O)CC[C@H]2CN(c3ccc(C(N)=O)cn3)CC[C@H]21`: the cytotoxicity at 10 µM came out at 5.03%.

Take `CCC[C@@H]1CN(S(=O)(=O)c2ccc(OC)c(OC)c2)C[C@H]1NC(C)=O`: the cytotoxicity at 10 µM stood at 3.06%.

For `CCc1cc(C(=O)NCC2CCN(Cc3ccncc3)CC2)on1`, the cytotoxicity at 10 µM is 10.4%.

With `CN(CCCN1CCCC1)[C@@H]1c2ccccc2C2(CCNCC2)[C@H]1O`, the cytotoxicity at 10 µM is -3.99%.

For `Cc1ccc(-n2c(COC(C)C)n[nH]c2=O)cc1`, the cytotoxicity at 10 µM was 9.47%.

Take `CN(C)Cc1nnc(C2CCCN(c3nccc4ccccc34)C2)n1C` (centres undefined): the cytotoxicity at 10 µM was -0.928%.

As for `CCN(CC)C(=O)c1ccc(Cl)c(NC(=O)c2cc(C(C)C)on2)c1`, the cytotoxicity at 10 µM is 6.9%.

On to `CCN(C)C[C@@H]1CN(Cc2cccc(Cl)c2)C[C@@H]1CO`, for which the cytotoxicity at 10 µM came out at 2.45%.

Take `COc1cccc(S(=O)(=O)N2CCN(C)[C@@H]3CS(=O)(=O)C[C@@H]32)c1`: the cytotoxicity at 10 µM is -9.6%.

In the case of `Cc1cc(C(F)(F)F)nc(CCNC(C)Cn2ccnc2)n1` (centres undefined), the cytotoxicity at 10 µM is 4.21%.

In the case of `CC(=O)N[C@@H]1CN(Cc2ccccc2C(=O)O)C[C@H]1C(C)C`, the cytotoxicity at 10 µM was found to be 3.15%.

For `CC(C)n1cnnc1CN(C)C(=O)c1cc(COc2ccccc2)[nH]n1`, the cytotoxicity at 10 µM was determined as 4.58%.

As to `CNc1ncc(CN(C)c2nccc(CCC(F)(F)F)n2)cn1`, the cytotoxicity at 10 µM was -16.3%.

As for `O=C(O)C1(Cc2ccccc2Cl)CCN(c2ncnc3[nH]ccc23)CC1`, the cytotoxicity at 10 µM was determined as 11%.

Take `CN1CC2(CCN(Cc3cccc(C#N)c3)CC2)CC1=O`: the cytotoxicity at 10 µM was -0.145%.

With `Cc1ccc(C(=O)N2C[C@@H](C(=O)O)[C@H](c3ccncc3)C2)cc1F`, the cytotoxicity at 10 µM is -11.2%.

Regarding `Cc1cc(-n2cccn2)ccc1CN1C[C@@H](CN(C)C)[C@@H](CO)C1`, the cytotoxicity at 10 µM was -9.4%.

Take `COc1ccc(C(=O)C2CCCN(Cc3ccc(C)o3)C2)c(OC)c1` (centres undefined): the cytotoxicity at 10 µM turned out to be 1.17%.

Consider `Cc1nc(O)c2nnn(C[C@H]3CCCN3C(=O)c3cccc(F)c3)c2n1`, for which the cytotoxicity at 10 µM is -0.00161%.

For the compound `Cc1ncccc1O[C@H]1CCN(C(=O)Cc2cccs2)CC[C@@H]1O`, the cytotoxicity at 10 µM amounted to 5.92%.

Regarding `COCc1cccc(CNC(=O)c2c(C)noc2C(C)C)c1`, the cytotoxicity at 10 µM turned out to be 0.153%.

As for `O=C(CN1CCCC1Cn1cncn1)NCCOc1ccc(F)cc1` (centres undefined), the cytotoxicity at 10 µM is -3.56%.

In the case of `CC(C)Oc1ncccc1CNC(=O)NC1CCOc2ccccc21` (centres undefined), the cytotoxicity at 10 µM is -3.16%.

As for `Cc1c(C(=O)N2CCCC2c2cnn(C)c2)cnn1-c1ccccc1` (centres undefined), the cytotoxicity at 10 µM was -23.7%.

For `CC(C)(NCC(=O)NC(=O)NC1CC1)c1ccc2c(c1)OCO2`, the cytotoxicity at 10 µM is -1.27%.

Consider `Brc1cccc(-c2noc(CN3CCOCC3)n2)c1`, for which the cytotoxicity at 10 µM is -15.2%.

Turning to `CC(C)Sc1ncccc1C(=O)NCc1ccoc1`, the cytotoxicity at 10 µM is -0.945%.

`CCN(c1cc(C)cc(C)c1)S(=O)(=O)c1cc(C(=O)O)cs1`: the cytotoxicity at 10 µM was -1.92%.

Regarding `Cc1nc(CN2CCN(C(=O)c3ccnc(N(C)C)c3)CC2)cs1`, the cytotoxicity at 10 µM is 1.42%.

`Cc1nn(C)c(N2CCOCC2)c1CNCc1ccc(C(C)O)cc1` (centres undefined): the cytotoxicity at 10 µM was -4.93%.

In the case of `Cc1ncsc1C(=O)NC1CCN(CC(=O)N(C)C(C)(C)C#N)CC1`, the cytotoxicity at 10 µM was -3.88%.

Regarding `Cc1nc2ccnn2c(C)c1CCC(=O)N1CCC(C(N)=O)CC1`, the cytotoxicity at 10 µM is -9.26%.

With `CC(N(C)Cc1nc2c(cnn2C)c(=O)[nH]1)C(C)(C)C` (centres undefined), the cytotoxicity at 10 µM is -3.09%.

`CN(Cc1nnc(C2CC2)n1C)C1CCN(Cc2ccon2)C1` (centres undefined): the cytotoxicity at 10 µM was -9.04%.

Regarding `Cc1noc(CN(Cc2ccc3c(c2)OCO3)C2CCCC2)n1`, the cytotoxicity at 10 µM was -5.28%.

On to `Cc1ncsc1C(=O)NC1CCN(Cc2ccc(C#N)cc2)CC1`, for which the cytotoxicity at 10 µM was -6.46%.

`Cc1[nH]ncc1C(=O)N1CCCC(n2cncn2)C1` (centres undefined): the cytotoxicity at 10 µM turned out to be 7.75%.

`Fc1cnc(N2C[C@@H]3COC[C@]3(COc3ccccn3)C2)nc1`: the cytotoxicity at 10 µM was -5.43%.

As to `CN(C)C(=O)CO[C@H]1CN(Cc2cccc(F)c2)[C@@H]2CCCO[C@H]12`, the cytotoxicity at 10 µM is -2.76%.

As to `CN1CCO[C@@H]2CN(C(=O)c3ccc4[nH]ccc4c3)CC[C@@H]2C1`, the cytotoxicity at 10 µM is -108%.

In the case of `O=C(c1cscn1)N1CC[C@]2(C[C@@H](OCCN3CCCC3)CO2)C1`, the cytotoxicity at 10 µM came to 0.462%.

`Cc1ccccc1CN1C[C@@H](C(=O)N2CCCCO2)C[C@H]2OCC[C@H]21`: the cytotoxicity at 10 µM is -68.5%.

`CN(C)C(=O)[C@@H]1CCO[C@@H]2CCN(CCOCc3ccccc3)C[C@H]21`: the cytotoxicity at 10 µM was -0.902%.

For the compound `COCCN1CCc2cc(C(=O)O)c(-c3ccoc3)nc2CC1`, the cytotoxicity at 10 µM was -75.6%.

Take `Cc1ccc(CN2CCOC3(COCCN(C(C)C)C3)C2)o1` (centres undefined): the cytotoxicity at 10 µM was -107%.

Regarding `Cc1noc(C)c1CN1CCc2ncnc(-c3cnn(C)c3)c2CC1`, the cytotoxicity at 10 µM was -98.4%.

For the compound `Cc1cnc(C(=O)N2Cc3ncn(C)c3C(COCC(C)C)C2)cn1` (centres undefined), the cytotoxicity at 10 µM is -112%.

As to `CCn1ncc2c1C(COC)N(C(=O)CCc1ccccc1)CC2` (centres undefined), the cytotoxicity at 10 µM was -96.8%.

As to `Cc1ccc(CN2CCCn3c(nc(CN4CCCC4)cc3=O)C2)s1`, the cytotoxicity at 10 µM is -0.207%.

Consider `Cc1nc(CN2C[C@@H]3COC[C@]3(COCC(=O)N(C)C)C2)cs1`, for which the cytotoxicity at 10 µM was determined as 1.41%.

In the case of `CCOCCC(=O)N1C[C@@H]2CC[C@H]1CN(c1ncccn1)C2`, the cytotoxicity at 10 µM was 2.53%.

Take `CN1CCC(n2cc3nc(N)[nH]cc-3c2=O)CC1`: the cytotoxicity at 10 µM was 8.6%.
